Source: article PMC3838204 (Journal of the American Chemical Society, 2013)

Assay: Hydrolysis of peptide-thioester
Assay type: physicochemical
Method in brief: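 The Asp peptide-thioester (~2 mM) was incubated with Cys-peptide (~2.4 mM) in helium-purged buffer: 6 M Gu·HCl, 200 mM Na2HPO4, 10 mM TCEP·HCl, 20 mM MPAA, pH 7.0, RT, 18–24 h. Monitoring was by LC-MS and RP-HPLC (210 nm). Control omitted Cys-peptide and MPAA, at pH 6.8 for 19 h. The thioester was also examined after HF deprotection/cleavage.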

Substance | hydrolysis of the peptide-thioester after HF deprotection and cleavage (after HF deprotection and cleavage) | hydrolyzed product formed from the peptide-thioester (control in absence of the Cys-peptide and without added MPAA, 19 h, pH 6.8) | hydrolysis of the peptide-thioester during the ligation reaction (ligation conditions: 6 M guanidine hydrochloride, 200 mM Na2HPO4, 10 mM TCEP, 20 mM MPAA, pH 7.0, RT, 18–24 hours, LC-MS) | hydrolysis of the thioester, control (control in absence of the Cys-peptide and without added MPAA)
LYRAD-^αCOSR` | no hydrolysis | about 30% | nor was significant hydrolysis | 
LYRAX-^αCOSR` [−Glu-α-thioester] |  |  |  | no significant hydrolysis
